Assay outcomes as filed in PubChem BioAssay.
Apaf1 activ: activates human Apaf-1 apoptosome | O14727 | Apaf-1 apoptosome caspase-3 activation, DEVD-Rh110 fluorescence; hits give low values | activity change, negative = activation, % at 20 µM | 330,000 compounds, 0.31% hits | AID 489031;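 active means activity change at or below -40% at 20 µM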
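Material: biochemical Apaf-1 apoptosome reconstitution; Medium: 20 mM HEPES buffer, pH 7.5, containing CHAPS and BSA; Reagent: dATP, cytochrome c, and (Z-DEVD)2-Rh110 caspase-3 substrate; Times: 30 min preincubation, 50 min reaction, room temperature; Signal: Rh110 fluorescence, excitation 480 nm, emission 540 nm; Measure: Caspase-3 activity via Apaf-1.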
Rh110 interf act: Rh110 signal interference in Apaf-1 activator counter-screen | shares compounds with Apaf1 activ | Rh110 fluorescence interference, quenched caspase reaction, Ex480/Em540 | fluorescence interference (activity change), % at 20 µM, hits read low | 980 tested, under 10 active | AID 504616;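 active means mean activity change at or below -40% when tested at 20 µM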
Apaf-1 act conf: confirmation of human Apaf-1 activators; shares compounds with Apaf1 activ; reconstituted apoptosome caspase-3 activity, DEVD-Rh110 fluorescence; hits give low values; activity change, negative = activation, % at 20 µM; 980 compounds, 5% hits;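 active means mean activity change at or below -40%, meaning activation of 40% or more, at 20 µM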
Fluor interf act: Apaf-1 activator counter-screen fluorescence artifact | shares compounds with Apaf1 activ | fluorescence interference counterscreen, Apaf-1 activator assay | EC50, µM | 55 tested, under 10 active; call rule not given here
A number is an active result; i = inactive. These entries were drawn from the full list.

SMILES | Apaf1 activ | others
Cc1ccc(F)cc1NC(=S)NCCc1ccccc1 | -523 | Rh110 interf act=i;Apaf-1 act conf=i
CCOc1cccc(-c2cc(=O)[nH][nH]2)c1 | i
CSc1ccc(CN(C)C(=O)c2cccc(S(=O)(=O)NCc3ccccc3)c2)cc1 | i
O=C(NC1CC2CCCC(C1)N2S(=O)(=O)c1ccccc1)c1ccco1 (stereo unspecified) | i
O=C(C[C@H]1C[C@H](C(=O)N2CCOCC2)[C@@]2(CCC3CCCC3)c3[nH]c4ccc(Cl)cc4c3CCN2C1=O)NCCCn1ccnc1 | i
Cc1occc1C(=O)Nc1ccc2ccccc2c1 | -351.2 | Rh110 interf act=i;Apaf-1 act conf=i
FC(F)(F)c1ccc(CN2C[C@@H]3C(c4ccc(Cl)nc4)C4(c5cccnc5)CC3(C4)[C@H]2c2ccccc2)cc1 (stereo partly specified) | i
Cc1ccc2c(c1)C(=O)CC(O)(C(F)F)O2 (stereo unspecified) | -71.2 | Rh110 interf act=i;Apaf-1 act conf=i
O=C1C(Cl)=C(NC(=O)c2ccccc2)C(=O)C(Cl)=C1NC(=O)c1ccccc1 | i
CCCCCCCNC(=O)C1(CC2CC(c3ccc(Cl)cc3)=NO2)CCNCC1 (stereo unspecified) | i
Cc1cccnc1NC(=O)c1ccc(OCC2CCCO2)cc1 (stereo unspecified) | i
COc1cccc(-c2sc3cc(OC)c(OC)cc3c2-c2ccc(OCCN3CCCCC3)cc2)c1 | i
Cc1ccc(-n2nc(C)c3c2OC(N)=C(C#N)C3c2ccoc2)cc1 (stereo unspecified) | i
COc1ccc(Br)cc1CNc1ccc(O)cc1 | i
CC(=O)c1cc(F)c(N2CCN(CCC#N)CC2)cc1C | -455.8 | Rh110 interf act=i;Apaf-1 act conf=i
COCCN(C(=O)COC(=O)/C=C/c1ccc(C(F)(F)F)cc1)c1c(N)n(Cc2ccccc2)c(=O)[nH]c1=O | i
CCCNC(=O)c1ccc(SC)cc1OC | -173.5 | Rh110 interf act=i;Apaf-1 act conf=i
COc1ccccc1-n1c(N)c(C(=O)NCC2CCCO2)c2nc3ccccc3nc21 (stereo unspecified) | i
Nc1c(C(=O)NCc2ccccc2)c2nc3ccccc3nc2n1CCCN1CCOCC1 | i
FC(F)(F)c1cc(CO[C@@H]2CCCN[C@@H]2c2ccccc2)cc(C(F)(F)F)c1 | i
CN(C)CCCNC(=O)C[C@H]1C[C@H](C(=O)N2CCOCC2)[C@@]2(CCC3CCCC3)c3[nH]c4cc(-c5ccco5)ccc4c3CCN2C1=O | i
COc1ccc(OC)c(NC(=O)CS(=O)(=O)Cc2nc(-c3ccccc3C)oc2C)c1 | -50 | Rh110 interf act=i;Apaf-1 act conf=i
COc1ccccc1CCn1c(N)c(C#N)c2nc3ccccc3nc21 | i
CC1=CC(=C(C#N)c2nc3ccccc3s2)C=C(C)N1c1ccc(F)cc1 | i
CCOc1ccc(NC(=O)c2c[nH]n3c(=O)cc(C4CCN(C(=O)OC(C)(C)C)CC4)nc23)cc1 | i
SMILES | Apaf1 activ | others
CN1CCN(S(=O)(=O)c2ccc(SCCOc3ccc(Cl)cc3)nc2)CC1 | i
CC(Oc1ccc(Br)cc1)C(=O)NCC(C)(C)N1CCOCC1 (stereo unspecified) | i
CCOC(=O)c1ccc(NC2=CC(=O)C(=O)c3ccccc32)cc1 | i
Cc1ccc(N2CCN(S(=O)(=O)c3cccs3)CC2C)cc1 (stereo unspecified) | i
CCO/C=C1\SC(=S)N(c2ccc(Cl)cc2)C1=O | -109.3 | Rh110 interf act=i;Apaf-1 act conf=i
C#CCOCCOCCOCCNc1nc(N2CCN(C(=O)CCCCCCCCCCNC(=O)[C@@H](CCC(=O)O)n3cc(CCCCCN)nn3)CC2)nc(N2CCN(C(=O)CCCCCCCCCCNC(=O)[C@H](CCCCN)n3cc(C[C@@H](C)CC)nn3)CC2)n1 | i
CCC(C)(C)C1CCc2c(sc(N)c2C(N)=O)C1 (stereo unspecified) | -48 | Rh110 interf act=i;Apaf-1 act conf=i
O=[N+]([O-])c1ccc(N/N=C/c2ccc(O)c(O)c2O)c(S(=O)(=O)N2CCOCC2)c1 | i
COC(=O)CCC(=O)OC1(C)C(=O)C2=CN(CC(C)C)C(c3ccc(OC)cc3)=CC2=C(Br)C1=O (stereo unspecified) | i
O=C(O)c1cccc(NC2=C(n3nnc4ccccc43)C(=O)c3ccccc3C2=O)c1 | i
COCCNC(=O)c1onc(CSc2ccccc2)c1C(=O)O | -44 | Rh110 interf act=i;Apaf-1 act conf=i
COc1ccc(CCNC(=O)c2ccc3nc(-c4ccco4)c(-c4ccco4)nc3c2)cc1OC | i
Cc1c(C(=O)N2CCOCC2)c(S(=O)(=O)Nc2cccc(Br)c2)c(C)n1C | -44 | Rh110 interf act=i;Apaf-1 act conf=i
C#CCOCCOCCOCCNc1nc(N2CCN(C(=O)CCCCCCCCCCNC(=O)[C@@H](CCC(=O)O)n3cc(CCCCCN)nn3)CC2)nc(N2CCN(C(=O)CCCCCCCCCCNC(=O)[C@H]([C@@H](C)CC)n3cc(CCCCCN)nn3)CC2)n1 | i
Cc1ccc(C(=O)N/C(=C\c2ccc(-c3ccccc3[N+](=O)[O-])o2)C(=O)NCCN(C)C)cc1 | i
CCCCn1c(NC(C)=O)c(C#N)c2nc3ccccc3nc21 | i
Cn1c(C(=O)NCCN2CCCCCC2)cc2c(=O)n(C)c3ccccc3c21 | i
CCc1cc2c(=O)nc3n(c2s1)Cc1ccccc1/C3=C(/O)c1cccc([N+](=O)[O-])c1 | -198 | Rh110 interf act=i;Apaf-1 act conf=i
c1cc2cn[nH]c2cc1NC1CCCCCC1 | i
COc1ccc(Br)cc1C1CC(=O)N2CN(C)CSC2=C1C#N (stereo unspecified) | i
CN(C)C=Nc1c(Br)cc(Br)c2nonc12 | i
Nc1ccn([C@H]2C[C@H](O)[C@@H](CO)O2)c(=O)n1 | i
Fc1ccc(NC(=S)Nc2cccc3ccccc23)cc1F | i
CC(=O)c1ccc(OCC(=O)NCC(c2ccco2)N2CCCCC2)cc1 (stereo unspecified) | -44 | Rh110 interf act=i;Apaf-1 act conf=i
CCS(=O)(=O)c1nc(S(=O)(=O)c2ccc(Cl)cc2)c(N2CCc3ccccc3C2)s1 | -406 | Rh110 interf act=i;Apaf-1 act conf=i
SMILES | Apaf1 activ | others
COC(=O)c1ccc2c(=O)n(CCCCCC(=O)N3CCN(c4ccccc4)CC3)c(=O)[nH]c2c1 | i
CC1=NN(c2ccccc2)C(=O)/C1=C\c1cn(CCC#N)nc1-c1ccc(Cl)cc1 | i
N=c1n(CC(=O)c2ccc(Br)cc2)c2ccccc2n1Cc1ccccc1 | i
CCOc1ccc(S(=O)(=O)N2CCc3ccccc3C2)cc1 | -120.1 | Rh110 interf act=i;Apaf-1 act conf=i
Cc1cccc(CCNS(=O)(=O)c2cnc[nH]2)c1 | -46 | Rh110 interf act=i;Apaf-1 act conf=i
C/C(=C\C(=S)Nc1ccccc1)Nc1ccc2ccccc2c1 | i
O=C(O)c1ccc2nc(-c3ccco3)c(-c3ccco3)nc2c1 | i
N#Cc1cn(Cc2ccncc2)c(=O)[nH]c1=O | -182 | Rh110 interf act=i;Apaf-1 act conf=i
C/C(=N\NC(=O)Cc1cc(=O)[nH][nH]1)c1cccc([N+](=O)[O-])c1 | i
CCOC(=O)c1nn(-c2ccccc2)c(=O)c2c(N)scc12 | i
COc1ccc(S(=O)(=O)N2CCCCCC2)cc1C(=O)N(C)CCOc1ccccc1 | i
Cc1cc(C(=O)Nc2ccccc2N2CCCCC2)no1 | -512 | Rh110 interf act=i;Apaf-1 act conf=i
CC/C(=C(/CC)c1ccc(O)cc1)c1ccc(O)cc1 | -151.0
Cc1cccc(C)c1NC(=O)Cn1cc(C=O)c2ccccc21 | -251 | Rh110 interf act=i;Apaf-1 act conf=-43;Fluor interf act=i
